Activity calls are given as the source filed them. The rule behind the calls is not given here.
How the values were obtained:
A-375 [1] = experiment: Cell cycle arrest in human A375 cells assessed as accumulation at G2/M phase at 4 uM after 24 hrs using propidium iodide staining by FACS; type: functional
Procedure, shortened: (§1)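 Treated A375 cells (24 h) were harvested with trypsin-EDTA and fixed in ice-cold 70% ethanol (4 °C, 30 min). After a PBS wash, they were incubated with 1 mg/mL RNase A (37 °C, 30 min) and stained with propidium iodide solution containing trisodium citrate and Triton X-100. DNA content was measured by flow cytometry on 20,000 events. Controls were DMSO-treated.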

SiHa = experiment: Anticancer activity against human SiHa cells after 48 hrs by SRB assay; type: functional
Procedure, shortened: (§2)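 Cells grown in RPMI 1640 with 10% FBS and 2 mM L-glutamine, plated at densities set by doubling time, and preincubated 24 h at 37 °C, 5% CO2. Compounds were tested at four concentrations (0.1, 1, 10, 100) in triplicate wells with 48 h continuous exposure. Cells were fixed with cold TCA (10% final, 60 min, 4 °C) and stained with 0.4% SRB in 1% acetic acid (20 min, RT). Dye was eluted with 10 mM Trizma base and read at 540 nm (690 nm reference). Percent growth is relative to control wells, plate by plate.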

A-375 [2] = experiment: Induction of apoptosis in human A375 cells assessed as increase in cytochromeC protein level at 4 uM after 24 hrs by Western blotting; type: functional, cell-based
Procedure, shortened: (§3)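 A375 cells treated 24 h, then lysed in ice-cold RIPA buffer (1% NP-40, 0.5% deoxycholate, 0.1% SDS, protease inhibitors). Protein was quantified by Bradford, and 30 µg per lane run on 12% SDS-PAGE and transferred to PVDF. Blots were blocked 2 h at RT in TBST with 5% blocking powder, probed with primary antibody overnight at 4 °C, then HRP secondary (1:2000, 1 h RT), and read by chemiluminescence against β-actin loading control.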

A-375 [3] = experiment: Induction of apoptosis in human A375 cells assessed as reduction in CDK2 protein level at 4 uM after 24 hrs by Western blotting; type: functional, cell-based
Procedure, shortened: (§4)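 A375 cells were treated for 24 h and lysed in ice-cold RIPA buffer (1% NP-40, 0.5% deoxycholate, 0.1% SDS, protease inhibitors). Protein was quantified by Bradford assay, and 30 µg/lane was run on 12% SDS-PAGE and transferred to PVDF. Membranes were blocked 2 h at RT in TBST with 5% blocker, incubated with primary antibody overnight at 4 °C, then with HRP secondary (1:2000, 1 h, RT). Detection was by chemiluminescence, with β-actin as loading control.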

A-375 [4] = experiment: Induction of apoptosis in human A375 cells assessed as increase in PPAR protein level at 4 uM after 24 hrs by Western blotting; type: functional, cell-based; procedure, shortened: as §4
A-375 [5] = experiment: Cell cycle arrest in human A375 cells assessed as accumulation at G0/G1 phase at 4 uM after 24 hrs using propidium iodide staining by FACS; type: functional; procedure, shortened: as §1
KB = experiment: Anticancer activity against human KB cells after 48 hrs by SRB assay; type: functional
Procedure, shortened: (§5)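 Grown in RPMI 1640 with 10% FBS and 2 mM L-glutamine at 37 °C, 5% CO2. Seeded at densities set by doubling time, then preincubated 24 h. Continuous 48 h drug exposure at four concentrations (0.1, 1, 10, 100), triplicate wells. Fixed with cold TCA (final 10%) at 4 °C, 60 min. Stained with 0.4% SRB in 1% acetic acid, eluted with 10 mM Tris base, read at 540/690 nm. Percent growth versus control wells.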

A2780 = experiment: Anticancer activity against human A2780 cells after 48 hrs by SRB assay; type: functional; details: A2780, 48 h; procedure, shortened: as §5
A-375 [6] = experiment: Cell cycle arrest in human A375 cells assessed as accumulation at S phase at 4 uM after 24 hrs using propidium iodide staining by FACS; type: functional; procedure, shortened: as §1
A-375 [7] = experiment: Induction of apoptosis in human A375 cells assessed as increase in p53 protein level at 4 uM after 24 hrs by Western blotting; type: functional, cell-based; procedure, shortened: as §3
A-375 [8] = experiment: Induction of apoptosis in human A375 cells assessed as caspase3 activation at 4 uM after 24 hrs by fluorimetry; type: functional, cell-based
Procedure, shortened: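 Caspase-3 activity was measured by a fluorometric assay on lysates of treated and untreated A375 cells.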

ZR-75-1 = experiment: Anticancer activity against human ZR-75-1 cells after 48 hrs by SRB assay; type: functional; details: ZR-75-1, 48 h; procedure, shortened: as §2

`COc1cc(C2=NOC(c3cc(OC)c(OC)c(OC)c3)C2)ccc1OCCCOc1cc2c(cc1OC)C(=O)N1CCC[C@H]1C=N2` (some centres not stated) was tested, and the Activity (A-375 [1]) was 0.4%, the GI50 (SiHa) was < 100 nM and the Activity (A-375 [2]) was “Active”. The Activity (A-375 [3]) was “Active”, the Activity (A-375 [4]) was “Active” and the Activity (A-375 [5]) was 98.5%. For the same compound, the GI50 (KB) was < 100 nM, the GI50 (A2780) was < 100 nM and the Activity (A-375 [6]) was 1.1%. The Activity (A-375 [7]) was “Active”, the Activity (A-375 [8]) was “Active” and the GI50 (ZR-75-1) was < 100 nM.
